The target in test [1] is Phosphatidylinositol 4,5-bisphosphate 3-kinase catalytic subunit delta isoform (Homo sapiens, UniProt O00329). The test can be described thus: Inhibition of PI3K p110delta (unknown origin).
Test [2] addresses Serine/threonine-protein kinase pim-1 (Homo sapiens, UniProt P11309). The test can be described thus: Inhibition of PIM1 (unknown origin) at 1 uM relative to control. The method, boiled down: (§1)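 Single-point screen at 1 μM compound. Percent inhibition is the mean of two separate measurements, each run in duplicate.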
Test [3] addresses Dual specificity protein kinase CLK4 (Homo sapiens, UniProt Q9HAZ1). The test can be described thus: Inhibition of full length recombinant human GST-tagged CLK4 expressed in baculovirus expression system by lantha screen kinase binding assay. The method, boiled down: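 LanthaScreen binding format: test compound competes with an Alexa Fluor-conjugated tracer for the ATP site. IC50 derived from this displacement, not from peptide phosphorylation.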

Test [4] deals with T1, Phosphatidylinositol 4,5-bisphosphate 3-kinase catalytic subunit alpha isoform (Homo sapiens, UniProt P42336). As to the kind of experiment: Inhibition of PI3K p110alpha (unknown origin) at 1 uM relative to control. The method, boiled down:
as §1

Test [5] deals with Myosin light chain kinase 2, skeletal/cardiac muscle (Homo sapiens, UniProt Q9H1R3). The test can be described thus: Inhibition of full length recombinant human N-terminal GST-tagged MLCK expressed in baculovirus expression system at 1 uM by lantha screen kinase binding assay relative to control. The method, boiled down: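 Binding-displacement format: the compound competes with an Alexa Fluor-conjugated tracer for binding to the kinase ATP site, rather than a peptide phosphorylation read-out.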

Test [6] concerns the target T2, Serine/threonine-protein kinase haspin (Homo sapiens) (UniProt Q8TF76).
T2 sequence (whole entry): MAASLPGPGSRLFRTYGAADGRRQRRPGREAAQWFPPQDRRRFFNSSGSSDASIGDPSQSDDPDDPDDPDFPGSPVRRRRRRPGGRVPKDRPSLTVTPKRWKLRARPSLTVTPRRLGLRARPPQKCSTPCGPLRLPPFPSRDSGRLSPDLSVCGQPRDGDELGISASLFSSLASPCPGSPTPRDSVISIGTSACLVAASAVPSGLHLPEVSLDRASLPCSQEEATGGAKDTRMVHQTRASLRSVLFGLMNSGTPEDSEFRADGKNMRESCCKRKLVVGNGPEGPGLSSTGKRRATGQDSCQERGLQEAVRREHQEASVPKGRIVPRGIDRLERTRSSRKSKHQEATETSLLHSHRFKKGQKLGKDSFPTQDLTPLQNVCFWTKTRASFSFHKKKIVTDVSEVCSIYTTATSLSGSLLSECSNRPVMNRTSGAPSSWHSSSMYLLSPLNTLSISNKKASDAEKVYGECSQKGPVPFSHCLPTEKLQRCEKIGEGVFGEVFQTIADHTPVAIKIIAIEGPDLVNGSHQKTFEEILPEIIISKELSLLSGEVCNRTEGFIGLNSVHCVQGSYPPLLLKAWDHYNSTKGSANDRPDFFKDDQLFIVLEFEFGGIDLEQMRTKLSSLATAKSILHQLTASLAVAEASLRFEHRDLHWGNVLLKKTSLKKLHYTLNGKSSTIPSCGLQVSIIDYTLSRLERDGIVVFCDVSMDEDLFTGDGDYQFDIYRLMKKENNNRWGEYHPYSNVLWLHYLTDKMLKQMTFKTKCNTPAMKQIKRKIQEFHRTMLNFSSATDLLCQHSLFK
The test can be described thus: Inhibition of Haspin (unknown origin) at 1 uM relative to control. The method, boiled down:
as §1

In test [7] the target is T3, Phosphatidylinositol 4,5-bisphosphate 3-kinase catalytic subunit delta isoform (Homo sapiens) (UniProt O00329).
T3 sequence (whole entry): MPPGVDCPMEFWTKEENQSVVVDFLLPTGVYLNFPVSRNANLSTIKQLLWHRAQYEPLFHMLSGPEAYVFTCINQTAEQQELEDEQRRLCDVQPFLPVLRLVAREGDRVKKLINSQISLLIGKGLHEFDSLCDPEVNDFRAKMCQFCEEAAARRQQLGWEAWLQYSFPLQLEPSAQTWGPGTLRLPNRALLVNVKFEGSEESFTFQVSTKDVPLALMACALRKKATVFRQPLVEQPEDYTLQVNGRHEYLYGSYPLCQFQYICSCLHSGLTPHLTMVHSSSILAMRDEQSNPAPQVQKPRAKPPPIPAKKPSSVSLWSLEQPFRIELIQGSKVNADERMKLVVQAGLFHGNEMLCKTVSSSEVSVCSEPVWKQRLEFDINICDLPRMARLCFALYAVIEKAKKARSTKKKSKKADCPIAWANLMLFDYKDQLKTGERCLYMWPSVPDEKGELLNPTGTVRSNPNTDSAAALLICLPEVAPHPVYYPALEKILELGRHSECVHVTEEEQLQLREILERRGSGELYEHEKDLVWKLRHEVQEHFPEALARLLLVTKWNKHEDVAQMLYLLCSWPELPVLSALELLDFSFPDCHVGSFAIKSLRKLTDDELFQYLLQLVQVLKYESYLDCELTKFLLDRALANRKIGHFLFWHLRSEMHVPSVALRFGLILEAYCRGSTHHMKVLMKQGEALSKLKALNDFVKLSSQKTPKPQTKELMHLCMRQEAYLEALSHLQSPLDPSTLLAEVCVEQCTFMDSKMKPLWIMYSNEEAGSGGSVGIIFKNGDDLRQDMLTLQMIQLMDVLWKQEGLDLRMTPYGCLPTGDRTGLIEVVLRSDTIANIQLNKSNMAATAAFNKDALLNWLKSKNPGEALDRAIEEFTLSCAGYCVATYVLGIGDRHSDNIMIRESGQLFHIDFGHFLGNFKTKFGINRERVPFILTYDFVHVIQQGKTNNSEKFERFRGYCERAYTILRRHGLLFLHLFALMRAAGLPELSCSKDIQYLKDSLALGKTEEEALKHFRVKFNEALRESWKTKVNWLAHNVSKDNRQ
The following applies: 1 uM.

Test [8] deals with Serine/threonine-protein kinase haspin (Homo sapiens, UniProt Q8TF76). As to the kind of experiment: Inhibition of Haspin (unknown origin). The method, boiled down:
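Calculated from means of duplicates differing by less than 7%.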

The target in test [9] is Serine/threonine-protein kinase 17A (Homo sapiens) (UniProt Q9UEE5). The test can be described thus: Inhibition of STK17A (unknown origin) at 1 uM relative to control.
Serine/threonine-protein kinase 17A (Homo sapiens), sequence (Q9UEE5 whole entry): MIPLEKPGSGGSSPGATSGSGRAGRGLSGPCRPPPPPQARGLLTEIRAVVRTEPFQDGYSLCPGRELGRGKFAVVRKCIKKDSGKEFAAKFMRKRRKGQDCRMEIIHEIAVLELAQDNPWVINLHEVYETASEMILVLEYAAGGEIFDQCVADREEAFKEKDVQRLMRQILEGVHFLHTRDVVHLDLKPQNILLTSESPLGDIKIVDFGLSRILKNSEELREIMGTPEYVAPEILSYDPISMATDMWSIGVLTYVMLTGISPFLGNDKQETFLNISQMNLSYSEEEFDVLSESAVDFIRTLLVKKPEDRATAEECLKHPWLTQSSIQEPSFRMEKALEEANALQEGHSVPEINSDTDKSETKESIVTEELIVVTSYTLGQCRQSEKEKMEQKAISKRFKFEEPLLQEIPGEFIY
Test [10] can be described thus: Growth inhibition of human U87MG cells after 4 days by MTT assay. The note with it: U-87 MG, 96 h. Format: functional, cell-based, U-87MG ATCC.
Test [11] concerns the target Phosphatidylinositol 4-phosphate 3-kinase C2 domain-containing subunit beta (Homo sapiens) (UniProt O00750). The test can be described thus: Inhibition of PI3K-C2beta (unknown origin) at 1 uM relative to control. The method, boiled down:
as §1

Test [12] has as its target T1, Phosphatidylinositol 4,5-bisphosphate 3-kinase catalytic subunit alpha isoform. The test can be described thus: Inhibition of PI3K p110alpha (unknown origin) at 5 uM relative to control.
The target in test [13] is Phosphatidylinositol 4-phosphate 3-kinase C2 domain-containing subunit beta (Homo sapiens) (UniProt O00750). As to the kind of experiment: Inhibition of PI3K-C2beta (unknown origin) at 5 uM relative to control.
Phosphatidylinositol 4-phosphate 3-kinase C2 domain-containing subunit beta (Homo sapiens), sequence (O00750 whole entry, the tested form may be a part): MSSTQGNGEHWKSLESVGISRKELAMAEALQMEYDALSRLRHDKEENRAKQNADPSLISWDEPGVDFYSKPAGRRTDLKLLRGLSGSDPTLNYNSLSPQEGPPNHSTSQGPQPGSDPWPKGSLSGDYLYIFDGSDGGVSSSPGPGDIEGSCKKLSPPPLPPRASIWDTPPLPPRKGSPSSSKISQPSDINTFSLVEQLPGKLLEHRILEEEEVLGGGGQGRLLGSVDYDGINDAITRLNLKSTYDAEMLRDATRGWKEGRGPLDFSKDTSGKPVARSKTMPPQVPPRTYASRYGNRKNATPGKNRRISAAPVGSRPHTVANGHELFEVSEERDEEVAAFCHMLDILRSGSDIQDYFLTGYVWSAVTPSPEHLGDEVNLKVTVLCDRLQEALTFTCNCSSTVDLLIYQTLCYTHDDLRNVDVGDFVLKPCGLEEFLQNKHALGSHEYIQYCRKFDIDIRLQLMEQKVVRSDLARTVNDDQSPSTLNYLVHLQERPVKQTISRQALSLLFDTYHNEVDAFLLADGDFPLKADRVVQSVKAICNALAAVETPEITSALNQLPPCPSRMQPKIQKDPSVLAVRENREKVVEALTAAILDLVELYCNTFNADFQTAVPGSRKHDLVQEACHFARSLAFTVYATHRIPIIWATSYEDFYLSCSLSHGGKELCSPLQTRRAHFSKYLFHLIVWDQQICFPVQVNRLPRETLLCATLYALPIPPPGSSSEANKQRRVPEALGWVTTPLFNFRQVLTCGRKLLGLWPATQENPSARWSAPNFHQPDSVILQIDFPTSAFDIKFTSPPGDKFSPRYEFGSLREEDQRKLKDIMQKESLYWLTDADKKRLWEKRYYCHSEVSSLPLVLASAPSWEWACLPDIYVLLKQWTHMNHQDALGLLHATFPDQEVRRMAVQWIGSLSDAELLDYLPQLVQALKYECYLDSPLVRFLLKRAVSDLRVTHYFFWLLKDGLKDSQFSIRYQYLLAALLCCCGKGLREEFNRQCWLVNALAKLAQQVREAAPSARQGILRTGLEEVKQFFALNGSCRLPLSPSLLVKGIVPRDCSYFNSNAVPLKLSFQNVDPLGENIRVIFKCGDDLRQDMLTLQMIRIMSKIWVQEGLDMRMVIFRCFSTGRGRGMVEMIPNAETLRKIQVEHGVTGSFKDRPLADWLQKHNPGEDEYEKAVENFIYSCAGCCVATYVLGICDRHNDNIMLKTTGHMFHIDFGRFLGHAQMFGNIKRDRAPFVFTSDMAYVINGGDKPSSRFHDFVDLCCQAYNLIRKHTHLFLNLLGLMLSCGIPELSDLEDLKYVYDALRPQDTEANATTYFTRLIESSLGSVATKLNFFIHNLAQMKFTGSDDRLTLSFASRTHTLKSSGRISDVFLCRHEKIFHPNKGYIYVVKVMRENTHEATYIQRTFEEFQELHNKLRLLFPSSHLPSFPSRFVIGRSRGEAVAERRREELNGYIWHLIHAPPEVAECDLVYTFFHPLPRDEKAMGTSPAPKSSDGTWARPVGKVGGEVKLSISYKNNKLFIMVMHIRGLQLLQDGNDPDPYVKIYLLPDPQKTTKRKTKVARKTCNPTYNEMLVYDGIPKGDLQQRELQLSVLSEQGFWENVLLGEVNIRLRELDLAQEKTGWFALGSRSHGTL
Test [14] concerns the target T2, Serine/threonine-protein kinase haspin (Homo sapiens). As to the kind of experiment: Inhibition of Haspin (unknown origin) at 5 uM relative to control.
For test [15], the target named is Phosphatidylinositol 4,5-bisphosphate 3-kinase catalytic subunit gamma isoform (Homo sapiens, UniProt P48736). The test can be described thus: Inhibition of PI3K p110gamma (unknown origin) at 5 uM relative to control.
Phosphatidylinositol 4,5-bisphosphate 3-kinase catalytic subunit gamma isoform, sequence (P48736 whole entry, looked up, canonical isoform): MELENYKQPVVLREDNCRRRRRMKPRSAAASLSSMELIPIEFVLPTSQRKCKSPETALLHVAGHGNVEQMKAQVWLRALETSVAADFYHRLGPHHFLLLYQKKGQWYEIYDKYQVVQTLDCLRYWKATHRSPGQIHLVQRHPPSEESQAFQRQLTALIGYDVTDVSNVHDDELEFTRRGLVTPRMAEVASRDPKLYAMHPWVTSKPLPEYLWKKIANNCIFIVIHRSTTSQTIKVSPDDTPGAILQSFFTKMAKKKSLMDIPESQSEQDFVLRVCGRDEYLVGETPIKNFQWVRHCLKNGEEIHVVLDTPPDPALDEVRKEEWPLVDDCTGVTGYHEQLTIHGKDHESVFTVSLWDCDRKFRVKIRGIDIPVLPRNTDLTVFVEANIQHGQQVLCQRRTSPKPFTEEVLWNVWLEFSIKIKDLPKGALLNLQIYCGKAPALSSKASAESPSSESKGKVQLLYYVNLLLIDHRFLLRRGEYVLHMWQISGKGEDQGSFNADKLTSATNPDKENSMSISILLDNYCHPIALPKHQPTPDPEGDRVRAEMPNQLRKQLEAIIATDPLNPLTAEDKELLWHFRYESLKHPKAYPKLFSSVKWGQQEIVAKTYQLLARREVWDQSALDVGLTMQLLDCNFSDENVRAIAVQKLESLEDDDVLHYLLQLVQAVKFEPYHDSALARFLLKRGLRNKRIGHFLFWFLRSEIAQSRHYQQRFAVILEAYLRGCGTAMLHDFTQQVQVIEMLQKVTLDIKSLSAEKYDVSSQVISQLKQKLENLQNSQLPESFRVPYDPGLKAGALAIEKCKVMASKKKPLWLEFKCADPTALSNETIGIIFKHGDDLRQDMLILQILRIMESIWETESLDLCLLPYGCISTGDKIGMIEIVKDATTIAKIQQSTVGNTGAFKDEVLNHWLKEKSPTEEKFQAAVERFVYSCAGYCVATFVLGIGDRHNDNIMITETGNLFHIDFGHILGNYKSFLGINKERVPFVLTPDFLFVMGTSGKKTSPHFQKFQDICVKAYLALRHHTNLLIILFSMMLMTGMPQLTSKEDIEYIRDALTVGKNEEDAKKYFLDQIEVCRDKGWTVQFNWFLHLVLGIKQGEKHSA
The target of test [16] is Mitogen-activated protein kinase 14 (Homo sapiens) (UniProt Q16539). The test can be described thus: Inhibition of full length recombinant human GST-tagged MAPK14 expressed in Escherichia coli at 5 uM by lantha screen kinase binding assay relative to control.
Mitogen-activated protein kinase 14 (Homo sapiens), sequence (Q16539 whole entry): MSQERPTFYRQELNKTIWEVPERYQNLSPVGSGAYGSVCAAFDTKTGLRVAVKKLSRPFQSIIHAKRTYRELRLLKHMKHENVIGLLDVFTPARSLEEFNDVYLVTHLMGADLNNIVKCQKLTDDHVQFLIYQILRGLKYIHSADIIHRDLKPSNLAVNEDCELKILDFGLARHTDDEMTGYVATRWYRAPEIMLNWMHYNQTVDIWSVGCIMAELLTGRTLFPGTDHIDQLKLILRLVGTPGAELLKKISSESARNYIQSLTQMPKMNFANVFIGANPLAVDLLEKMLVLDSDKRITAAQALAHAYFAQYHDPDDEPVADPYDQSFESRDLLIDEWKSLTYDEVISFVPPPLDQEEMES

Calls of active or inactive are those of the source. The rule behind the calls is not given here.

T1 sequence (P42336 whole entry, canonical isoform): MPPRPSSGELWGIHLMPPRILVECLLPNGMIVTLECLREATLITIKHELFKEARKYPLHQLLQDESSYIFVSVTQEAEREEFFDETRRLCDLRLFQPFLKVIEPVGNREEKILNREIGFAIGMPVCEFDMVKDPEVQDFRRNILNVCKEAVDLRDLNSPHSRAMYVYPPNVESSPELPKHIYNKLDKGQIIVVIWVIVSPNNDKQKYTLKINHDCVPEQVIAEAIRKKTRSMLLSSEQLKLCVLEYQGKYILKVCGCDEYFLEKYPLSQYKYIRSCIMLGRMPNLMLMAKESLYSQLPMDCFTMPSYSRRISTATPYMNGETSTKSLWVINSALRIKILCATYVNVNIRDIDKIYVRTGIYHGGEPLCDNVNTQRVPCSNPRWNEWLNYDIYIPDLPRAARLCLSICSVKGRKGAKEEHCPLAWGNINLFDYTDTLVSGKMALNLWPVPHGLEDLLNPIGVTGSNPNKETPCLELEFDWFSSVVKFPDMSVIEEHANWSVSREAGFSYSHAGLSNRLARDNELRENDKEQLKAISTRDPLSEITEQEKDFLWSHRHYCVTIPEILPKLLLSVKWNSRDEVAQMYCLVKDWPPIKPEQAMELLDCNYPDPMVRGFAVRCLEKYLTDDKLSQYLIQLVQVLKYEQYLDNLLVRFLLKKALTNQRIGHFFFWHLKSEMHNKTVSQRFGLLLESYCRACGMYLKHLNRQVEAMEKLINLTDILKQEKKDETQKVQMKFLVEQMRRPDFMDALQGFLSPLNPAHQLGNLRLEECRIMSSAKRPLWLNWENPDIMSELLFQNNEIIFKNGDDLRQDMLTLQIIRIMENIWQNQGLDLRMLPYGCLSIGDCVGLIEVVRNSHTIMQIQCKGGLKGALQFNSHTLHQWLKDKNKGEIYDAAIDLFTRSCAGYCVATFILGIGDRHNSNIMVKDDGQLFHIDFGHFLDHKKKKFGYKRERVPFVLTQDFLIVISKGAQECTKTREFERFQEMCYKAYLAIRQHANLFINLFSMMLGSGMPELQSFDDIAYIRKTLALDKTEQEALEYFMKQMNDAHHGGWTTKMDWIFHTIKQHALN
Dual specificity protein kinase CLK4, sequence (Q9HAZ1 whole entry): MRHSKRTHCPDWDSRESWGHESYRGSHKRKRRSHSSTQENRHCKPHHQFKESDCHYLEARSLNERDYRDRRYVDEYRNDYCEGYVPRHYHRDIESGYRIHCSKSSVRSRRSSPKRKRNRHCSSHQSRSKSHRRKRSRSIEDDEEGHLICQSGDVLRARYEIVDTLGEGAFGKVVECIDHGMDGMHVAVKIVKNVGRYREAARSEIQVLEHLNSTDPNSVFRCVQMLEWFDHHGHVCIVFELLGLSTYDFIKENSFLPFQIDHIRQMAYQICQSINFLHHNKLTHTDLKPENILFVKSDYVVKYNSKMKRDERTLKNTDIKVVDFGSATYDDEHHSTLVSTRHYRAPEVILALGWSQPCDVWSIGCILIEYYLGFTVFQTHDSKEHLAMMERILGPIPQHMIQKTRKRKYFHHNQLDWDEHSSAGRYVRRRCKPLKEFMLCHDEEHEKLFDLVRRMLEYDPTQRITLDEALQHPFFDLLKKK

`O=C1NC(=S)S/C1=C\c1ccc2ncccc2c1`: the IC50 in [1] worked out at 16.1 nM; in test [3], 17.8 nM; in test [8] it was 259 nM; in test [10], 200 nM. Further, the inhibition in test [2] was determined as 89%; in [4], 100%; in test [5] it was 89%; in test [6], 93%; in test [7], 97%; in test [9] it was 97%. Also, in [11], the inhibition was 62%.
On to `O=C1OCC/C1=C\c1ccc2ncsc2c1`, for which the inhibition in test [12] turned out to be 90%; in test [13], 13%; in [14], 75%; in test [15], 79%.
`O=C1NC(=S)S/C1=C\c1ccc2ncsc2c1`: the IC50 was 12.4 nM in test [1], 31.8 nM in [3], 255 nM in test [8] and 560 nM in [10]. Also, in [16], the inhibition result is “inactive”. Also, the inhibition in test [4] is 98%; in test [6] it was 93%; in [7] it was 90%; in test [11] it was 56%.
On to `CC1C/C(=C\c2ccc3c(c2)CCO3)C(=O)O1` (stereo not drawn), for which the inhibition in test [12] amounted to 84%; in test [13] it was 8%; in test [14], 43%; in test [15], 75%.

As a reminder, the IC50 is the concentration needed to halve the response being measured. In general, inhibition refers to the change of the read-out against control, counted positive when it falls.

The values above are taken from ChEMBL document CHEMBL3774321, “Systematic diversification of benzylidene heterocycles yields novel inhibitor scaffolds selective for Dyrk1A, Clk1 and CK2” (Eur J Med Chem, 2016).
